Source: PMC5900865 (Clinical Pharmacology in Drug Development, 2017)

What was measured:
[1] = Study 1A single-rising-dose pharmacokinetics; assay type: in vivo, human; conditions: for Tmax / half-life / AUC(0-inf) / Cmax: human, plasma; for CL/F / Fe0–48, cumulative excretion ratio (% of dose): fasted, men; for Fe0–48, cumulative excretion ratio (% of dose): urine 0 to 48 hours
Procedure, shortened: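 Healthy men received single oral doses of 2.5–40 mg. The 2.5 mg cohort was redosed fed (30 min post-breakfast) on day 15 after a 14-day washout. EDTA plasma was sampled predose and 1–216 h postdose; urine was pooled at 0–6, 6–12, 12–24 and 24–48 h. Samples were stored at ≤ −20 °C, liquid–liquid extracted and assayed by HPLC-MS/MS. Parameters came from noncompartmental analysis.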

[2] = Study 2 single-dose pharmacokinetics in elderly adults; assay type: in vivo, human; conditions: for AUC(0-inf) / Cmax / Tmax: human, plasma, oral, 10 mg; for T1/2 / Fe0–120, fraction excreted: single 10 mg; for T1/2: fasted; for Fe0–120, fraction excreted: urine 0 to 120 hours
Procedure, shortened: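 Elderly men and women (65–85 y) received a single oral 10 mg dose, fasted, in the morning. Plasma vortioxetine and metabolites were assayed by HPLC-MS/MS after liquid–liquid extraction. Urine was pooled predose and at 24-h intervals to 120 h. Parameters came from noncompartmental analysis. Below-LLOQ concentrations were entered as zero in means. Tmax is median (min–max).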

[3] = Study 3 food-effect pharmacokinetics; assay type: in vivo, human
Procedure, shortened: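 Open-label two-period crossover in healthy men given 10 mg orally on days 1 and 15, fasted or fed. Fasted dosing followed ≥10 h fasting, with water. Fed dosing came within 10 min after a high-fat breakfast (≥900 kcal, ≥35% fat) eaten within 20 min. Plasma was sampled predose to 168 h; urine was pooled to 168 h. Log-transformed Cmax/AUC were analysed by ANOVA with 90% CI of back-transformed LS mean ratios. Tmax used Wilcoxon signed-rank.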

healthy adult men = experiment: Study 1A safety evaluation; assay type: in vivo, human
Procedure, shortened: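 Randomized, double-blind, placebo-controlled study in healthy Japanese men. Single oral doses rose from 2.5 to 40 mg, doubling over 5 cohorts of 9 (2:1 drug:placebo). Each escalation followed review of safety data to day 5 and PK data to 48 h. AEs, body weight, vital signs, 12-lead ECG and haematology, chemistry, coagulation and urinalysis were recorded. TEAE incidence, intensity and drug relationship were compared with placebo.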

[4] = system: healthy adult men and women; experiment: Study 1B safety evaluation; assay type: in vivo, human
Procedure, shortened: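 Double-blind, placebo-controlled (2:1) multiple-dose study. Men received 5, 10 or 20 mg and women 5 or 10 mg, oral and fed, daily on days 1–12. Women were dosed only after that dose was assessed in men. Participants were discharged day 17, with post-study exam day 20. AEs, weight, vitals, 12-lead ECG and clinical labs were recorded. TEAE incidence, intensity and drug relationship were assessed by dose and sex versus placebo.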

[5] = system: elderly adult men and women; experiment: Study 2 safety evaluation; assay type: in vivo, human; conditions: elderly population, single dose of 10 mg
Procedure, shortened: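 Elderly Japanese adults aged 65–85 (10 men, 10 women) were randomized 4:1, double-blind, to one oral 10 mg dose or placebo. Dosing was fasted, in the morning of day 1. Participants stayed on site days 1–5 and were discharged day 6. AEs, weight, vital signs, 12-lead ECG and haematology, chemistry, coagulation and urinalysis were recorded. TEAE incidence and intensity were compared with placebo.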

CYP2A6 = conditions: cited from earlier work
CYP2C8 = conditions: cited from earlier work
CYP2C9 = conditions: cited from earlier work
CYP3A4/5 = conditions: cited from earlier work
[6] = single 2.5 mg, n = 5, mean (SD)
[7] = elderly women, n = 7, mean (SD)

In the case of `Cc1ccc(Sc2ccccc2N2CCNCC2)c(C)c1` [Vortioxetine, 1‐[2‐(2,4‐dimethylphenylsulfanyl)phenyl]piperazine], the Tmax ([1]; both, po) is reported as 6 to 13 h, the half-life ([1]; male, oral) is reported as 50 to 70 h and the AUC(0-inf) ([1]; male, oral, 2.5 mg) is reported as 56.5 ng·h/mL. For the same molecule, the Cmax ([1]; male, oral, 2.5 mg) was 0.8 ng/mL, the Tmax ([1]; male, oral, 2.5 mg) was 10 h and the AUC(0-inf) ([1]; male, oral, 5 mg) was 188 ng·h/mL. For the same molecule, the Cmax ([1]; male, oral, 5 mg) was 1.9 ng/mL, the Tmax ([1]; male, oral, 5 mg) was 10 h and the half-life ([1]; male, oral, 5 mg) was 69.4 h. It also gave an AUC(0-inf) ([1]; male, oral, 10 mg) of 348 ng·h/mL, a Cmax ([1]; male, oral, 10 mg) of 3.5 ng/mL and a Tmax ([1]; male, oral, 10 mg) of 10 h. It also gave a half-life ([1]; male, oral, 10 mg) of 66 h, an AUC(0-inf) ([1]; male, oral, 20 mg) of 560 ng·h/mL and a Cmax ([1]; male, oral, 20 mg) of 7.7 ng/mL. The Tmax ([1]; male, oral, 20 mg) was 9 h, the AUC(0-inf) ([1]; male, oral, 40 mg) was 1310 ng·h/mL and the Cmax ([1]; male, oral, 40 mg) was 19.4 ng/mL. The Tmax ([1]; male, oral, 40 mg) was 6.3 h, the CL/F [1, 6] was 50 (20) L/h and the CL/F ([1]; single 5 mg, n = 6, mean (SD)) was 29.6 (10.3) L/h. For the same molecule, the CL/F ([1]; single 10 mg, n = 6, mean (SD)) was 35.2 (19.2) L/h, the CL/F ([1]; single 20 mg, n = 6, mean (SD)) was 41.4 (17.6) L/h and the CL/F ([1]; single 40 mg, n = 4, mean (SD)) was 34.0 (13.1) L/h. The “Fe0–48, cumulative excretion ratio (% of dose)” value [1, 6] was 0.0 (0.0) %, the “Fe0–48, cumulative excretion ratio (% of dose)” value ([1]; single 5 mg, n = 6, mean (SD)) was 0.0 (0.0) % and the “Fe0–48, cumulative excretion ratio (% of dose)” value ([1]; single 10 mg, n = 6, mean (SD)) was 0.007 (0.018) %. The “Fe0–48, cumulative excretion ratio (% of dose)” value ([1]; single 20 mg, n = 6, mean (SD)) was 0.023 (0.023) %, the “Fe0–48, cumulative excretion ratio (% of dose)” value ([1]; single 40 mg, n = 4, mean (SD)) was 0.034 (0.017) % and the AUC(0-inf) ([2]; female) was 305 ng·h/mL. The Cmax ([2]; female) was 4.6 ng/mL, the Tmax ([2]; female) was 6 h and the AUC(0-inf) ([2]; male) was 378 ng·h/mL. For the same molecule, the Cmax ([2]; male) was 4.2 ng/mL, the Tmax ([2]; male) was 6 h and the T1/2 ([2]; elderly men, n = 8, mean (SD)) was 85.2 (29.8) h. For the same molecule, the T1/2 [2, 7] was 63.5 (10.7) h, the “Fe0–120, fraction excreted” value ([2]; elderly men, n = 8, mean (SD)) was 0.0 (0.0) % and the “Fe0–120, fraction excreted” value [2, 7] was 0.0 (0.0) %. The Tmax ([3]; male, human, plasma, oral, 10 mg) was 12 h, the “90%CIs for the LS mean ratios of Cmax and AUC (fed vs fasted)” value ([3]; single 10 mg, no‐effect boundary 90%CI, 0.8–1.25) was “within the no‐effect boundary” and the tolerated single dose (healthy adult men; healthy men) was “up to 20 mg”. The AEs reported (healthy adult men; single 40‐mg dose group) was “Seven AEs”, the tolerated multiple dose ([4]; healthy men) was “up to 20 mg” and the tolerated multiple dose ([4]; healthy women) was ≤ 10 mg. The “intensity of TEAEs” value ([4]; multiple doses, all groups) was “all TEAEs were mild in intensity”, the safety and tolerability [5] was “safe and tolerated” and the “inhibitory or inducing effect in vitro” value (CYP2A6) was “No inhibitory or inducing effect”. For the same molecule, the “inhibitory or inducing effect in vitro” value (CYP2C8) was “No inhibitory or inducing effect”, the “inhibitory or inducing effect in vitro” value (CYP2C9) was “No inhibitory or inducing effect” and the “inhibitory or inducing effect in vitro” value (CYP3A4/5) was “No inhibitory or inducing effect”.
